Assay results as given in article PMC9592562 (Research and Practice in Thrombosis and Haemostasis, 2022).

What was measured:
aPL pool = test: custom immunoassay; assay type: binding, human; details: coated on plate (10 μg/ml); aPL pool 1/10 dilution; n = 9
[1] = tested on: aPL pool sera / IIa‐8.0‐biot‐2x; test: inhibition of aPL binding to IIa‐8.0‐biot‐2x ELISA; assay type: biochemical, human; details: preincubation 90 min, room temperature; 1, 10 and 100 μg/ml; n = 3–4; Figure 7A
How it was run: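 Pooled plasma from 11 APS patients (aPL pool sera) was preincubated for 90 min at room temperature with increasing concentrations (1, 10, 100) of monomeric peptide. It was then run in the anti-β2GP1 IgG ELISA on streptavidin-coated plates bearing the biotinylated dimeric peptide. Bound IgG was detected with anti-human secondary antibody (IRDye800CW or HRP) as fluorescence (AU) or A405. Mean ± SEM, n = 3–4.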

[2] = tested on: aPL from pool of plasma from 11 human patients; test: surface plasmon resonance, aPL over immobilized biotinylated peptide; assay type: binding; details: shape of stabilization curves; Figures 3C, 3D, 4E

Sequence	ability to interact with aPL compared with β2GP1 (aPL pool)	inhibition of aPL binding to IIa‐8.0‐biot‐2x, monomeric peptide [1]	sustained interaction / stability of binding with aPL [2]
VSRGGMRKFICPLTG [R39‐R43]	same ability to interact with aPL than β2GP1	failed to significantly inhibit	
VSRGGMRKKKKPLTG [Ib‐1‐biot]			neither R39‐R43‐biot nor Ib‐1‐biot have sustained interaction with aPL
